Measured values as given in the EternaBench riboswitch data.

Legend:
MS2 coat protein [1] = assay: apparent Kd, MS2 coat protein; higher = weaker binding; RNA-MaP array; theophylline 2 mM where present
How it was run: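 The apparent Kd comes from binding curves fitted cluster by cluster, filtered, and summarised as a median. Those curves followed SNAP-549-labelled MS2 coat protein from 0.7 or 1.5 nM, doubling to 3 µM, on Illumina sequencing-chip clusters where stalled E. coli RNA polymerase had transcribed the designs, without and then with constant ligand. The buffer was 100 mM Tris-HCl pH 7.5, 80 mM KCl, 4 mM MgCl2, BSA, DTT, yeast tRNA and Tween-20, and green signal was normalised to red-channel RNA signal and control-cluster median Fmax.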

MS2 coat protein [2] = assay: apparent Kd, MS2 coat protein; higher = weaker binding; RNA-MaP array
How it was run: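 On an Illumina sequencing chip, sequenced DNA templates served for transcription of the designed RNAs, which were then bound at room temperature by fluorescently labeled MS2 coat protein at 1.5 nM to 3 μM, with or without input ligand. Apparent Kd is the median of the fits to each cluster's binding curve. Only designs measured on at least 10 clusters were kept.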

[3] = designed as: ON switch for theophylline, no ligand
[4] = ligand present: theophylline, designed as: ON switch for theophylline
[5] = designed as: OFF switch for theophylline, no ligand
[6] = ligand present: theophylline, designed as: OFF switch for theophylline
[7] = designed as: ON switch for flavin mononucleotide, no ligand
[8] = ligand present: flavin mononucleotide, designed as: ON switch for flavin mononucleotide
[9] = designed as: OFF switch for tryptophan, no ligand
[10] = ligand present: tryptophan, designed as: OFF switch for tryptophan
[11] = designed as: OFF switch for flavin mononucleotide, no ligand
[12] = ligand present: flavin mononucleotide, designed as: OFF switch for flavin mononucleotide

## AUAACAUGAGGAUCACCCAUGUAAGGUGAUACCAGACGAAGUAAAGUCCCUUGGCAGCACAAGUAAAGUUACGAAUAUUGAUAGA
MS2 coat protein [1]; [3]
  apparent Kd: 430 nM
MS2 coat protein [1]; [4]
  apparent Kd: 47.3 nM

## UCAUUUGAGUGAGAUGUAAGGUAUCAUGAUACCAGUAGAUAAUUAUACCCUUGGCAGCAUAACAUGAGGAUCACCCAUGUACAUG
MS2 coat protein [1]; [5]
  apparent Kd: 22.8 nM
MS2 coat protein [1]; [6]
  apparent Kd: 24.2 nM

## CUUAUAGUAACUGAUACCAGUGUACUGACAUGAGGAUCACCCAUGUUGGGUUUUGUUGUACACCCUUGGCAGCAGAAUCUAUAAG
MS2 coat protein [1]; [5]
  apparent Kd: 69.5 nM
MS2 coat protein [1]; [6]
  apparent Kd: 86.6 nM

## UCUUACUAUAGUGAUACCAGACGUACAUGAGGAUCACCCAUGUUACAUUCUUGGUUAAAAGUCCCUUGGCAGCACGAUUUGUUCG
MS2 coat protein [1]; [5]
  apparent Kd: 9.28 nM
MS2 coat protein [1]; [6]
  apparent Kd: 9.5 nM

## UUAAAUGUGACGGAUACCAGCGUGUUGUAGAACAUGAGGAUCACCCAUGUAGUGAUCAAGCGCCCUUGGCAGCUGGUAUGUUUGA
MS2 coat protein [1]; [3]
  apparent Kd: 191 nM
MS2 coat protein [1]; [4]
  apparent Kd: 300 nM

## CGGUUUGUGAUGGAUACCAGCAGAGAAAAUGUUUAUCCUAACAUGAGGAUCACCCAUGUGUGCCCUUGGCAGCUGUUGUGGGCUG
MS2 coat protein [1]; [5]
  apparent Kd: 50.5 nM
MS2 coat protein [1]; [6]
  apparent Kd: 84.9 nM

## CCAUAAGUAACUGAUACCAGUGUACUGACAUGAGGAUCACCCAUGUUGGGUUUUGUUGUACACCCUUGGCAGCAGAAUCUUGUGG
MS2 coat protein [1]; [5]
  apparent Kd: 63 nM
MS2 coat protein [1]; [6]
  apparent Kd: 90.3 nM

## UUUGCACAUGAGGAUCACCCAUGUACAGAUACCAGCCUCAUCUACGGCCCUUGGCAGCUGAGAUAAUGGUGACGUGAUGGGCUUU
MS2 coat protein [1]; [5]
  apparent Kd: 14 nM
MS2 coat protein [1]; [6]
  apparent Kd: 26.3 nM

## AUCUCAUAGAGUGAUACCAGACUACAUGAGGAUCACCCAUGUUAGAUUUAAAUAUCAUUUGUCCCUUGGCAGCACAUUAAGUACA
MS2 coat protein [1]; [3]
  apparent Kd: 12.9 nM
MS2 coat protein [1]; [4]
  apparent Kd: 11.5 nM

## UGACAUUGCUCAGAUACCAGACAUGAGGAUCACCCAUGUACCGAGGUACCCGAAAGGAAUGUCCCUUGGCAGCUGAGCAAUGUCU
MS2 coat protein [1]; [5]
  apparent Kd: 10.9 nM
MS2 coat protein [1]; [6]
  apparent Kd: 152 nM

## ACUCGGUGUUUGUUGCUCCGAGUGUAUGAUACCAGUUAGUUUUAUGGCCCUUGGCAGCAUAGGACAUGAGGAUCACCCAUGUGUU
MS2 coat protein [1]; [3]
  apparent Kd: 32.6 nM
MS2 coat protein [1]; [4]
  apparent Kd: 45.7 nM

## UCUACAUGAGGAUCACCCAUGUGCCAUGAUACCAGACAUGAAAAUGUCCCUUGGCAGCAUGGGUAGCGCAUCCGAAAGGAUGCGU
MS2 coat protein [1]; [3]
  apparent Kd: 32.2 nM
MS2 coat protein [1]; [4]
  apparent Kd: 657 nM

## AUCCUCUAGAAUGAUACCAGACCAAACAUGAGGAUCACCCAUGUAUCAGGCAAUUGUUACGUCCCUUGGCAGCAUGUAUGCCGAC
MS2 coat protein [1]; [3]
  apparent Kd: 27.7 nM
MS2 coat protein [1]; [4]
  apparent Kd: 28.1 nM

## GAGCUGAUGUAGAAAUUUUAUUUAUGAGAUACCAGUACAGAAAUGUACCCUUGGCAGCUCAUUUUUACAUGAGGAUCACCCAUGU
MS2 coat protein [1]; [5]
  apparent Kd: 12.5 nM
MS2 coat protein [1]; [6]
  apparent Kd: 13.8 nM

## CUCAUGAGGAAGAAGGAUUAGGUCAGUGCAGUAAUAGGAUAUUCGUAACACAUGAGGAUCACCCAUGUCUACUCCGGAGCGACA
MS2 coat protein [2]; [7]
  apparent Kd: 182 nM
MS2 coat protein [2]; [8]
  apparent Kd: 81.1 nM

## GACCGGACAUCCUAGGAUAUUUAUACUGAUACAUGAGGAUCACCCAUGUUUGGAAACAUCGUACGAAAGAAGGAGGAGACCUCUGA
MS2 coat protein [2]; [7]
  apparent Kd: 11.7 nM
MS2 coat protein [2]; [8]
  apparent Kd: 10.8 nM

## GUGUUCACUGCAGGAUAUGUACAUGAGGAUCACCCAUGUUGAAACGGCUGGAAUCGGCAGAUGAAACAGAAGGGCAUGAAAAUU
MS2 coat protein [2]; [7]
  apparent Kd: 12.8 nM
MS2 coat protein [2]; [8]
  apparent Kd: 9.09 nM

## GGUUCAUCGUCGGCCGCCACUCACAUGAGGUGGAGCUGUAAACAUGAGGAUCACCCAUGUUGUUAGAGGACCGGGACGUGACGGC
MS2 coat protein [2]; [9]
  apparent Kd: 33.8 nM
MS2 coat protein [2]; [10]
  apparent Kd: 36.7 nM

## AUUUUAAACAAGAAGGGCUUACGCAAGCUGAGAGCAGGAUAUUGACAUGAGGAUCACCCAUGUAUUAGACCAUAAGAUCCCAUU
MS2 coat protein [2]; [11]
  apparent Kd: 20.5 nM
MS2 coat protein [2]; [12]
  apparent Kd: 20.6 nM

## AUGAUCGAACAGAAGGCACGGUGACAGUUAAAGUGAGGAUAUGUAGACAUGAGGAUCACCCAUGUUACUAUACACGGGUCUAUC
MS2 coat protein [2]; [11]
  apparent Kd: 15.1 nM
MS2 coat protein [2]; [12]
  apparent Kd: 45.9 nM

## GGUGAGUCAGGAUAUUGUGCAUUUGAGACCCACACGGGACACAAGAAGGGACAUGAGGAUCACCCAUGUGCUCA
MS2 coat protein [2]; [11]
  apparent Kd: 9.73 nM
MS2 coat protein [2]; [12]
  apparent Kd: 12.8 nM

## GGGUCGCGUUCGGCCGCCACUUGGAAACAUGAGGAUCACCCAUGUCAUAUGGUGGGACAUGUUGUAAGGACCGGGAACCGUCCUA
MS2 coat protein [2]; [9]
  apparent Kd: 64.2 nM
MS2 coat protein [2]; [10]
  apparent Kd: 88.1 nM
